Experimental data published in ChEMBL document CHEMBL1240416, “Synthesis, structure and DNA cleavage studies of coumarin analogues of tetrahydroisoquinoline and protoberberine alkaloids” (Eur J Med Chem, 2010).
Activity calls are given as the source filed them. No cut-off for these calls is given here.

Tests used:
Type in all cases: nucleic-acid assay
Nucleic Acid [1] = experiment: Induction of Aspergillus niger DNA cleavage after 2 hrs by agarose gel electrophoresis
How it was run: (§1)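 Genomic DNA was isolated from cultures grown at 37 °C (E. coli and S. aureus in nutrient broth for 24 h; A. niger in potato dextrose broth for 48 h). Extraction used Tris/EDTA/SDS lysis, phenol at 55 °C, chloroform:isoamyl alcohol and ethanol precipitation. DNA was incubated 2 h at 37 °C with compound from a 1 mg/mL DMF stock, then run on agarose in TAE at 50 V for about 30 min against marker and untreated-DNA lanes.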

Nucleic Acid [2] = experiment: Induction of Escherichia coli ATCC 35218 DNA cleavage after 2 hrs by agarose gel electrophoresis; how it was run: as §1
Nucleic Acid [3] = experiment: Induction of Staphylococcus aureus 6538 DNA cleavage after 2 hrs by agarose gel electrophoresis; how it was run: as §1

SMILES	Activity (Nucleic Acid [1])	Activity (Nucleic Acid [2])	Activity (Nucleic Acid [3])
COc1cc2c(cc1OC)C(Cc1cc(=O)oc3ccc(C)cc13)NCC2 (stereo unspecified)	inactive	inactive	inactive
COc1cc2c(cc1OC)C(Cc1cc(=O)oc3cc(C)ccc13)NCC2 (stereo unspecified)	inactive	inactive	inactive
Cc1ccc2c(CC3NCCc4ccccc43)cc(=O)oc2c1 (stereo unspecified)	inactive	inactive	inactive
Cc1ccc2c3c(c(=O)oc2c1)CN1CCc2ccccc2C1C3 (stereo unspecified)	inactive	inactive	inactive
COc1cc2c(cc1OC)C(Cc1cc(=O)oc3c1ccc1ccccc13)NCC2 (stereo unspecified)	Active	inactive	Active
Cc1ccc2oc(=O)cc(CC3NCCc4ccccc43)c2c1 (stereo unspecified)	inactive	inactive	inactive
O=c1cc(CC2NCCc3ccccc32)c2ccc3ccccc3c2o1 (stereo unspecified)	Active	inactive	Active
Cc1ccc2oc(=O)c3c(c2c1)CC1c2ccccc2CCN1C3 (stereo unspecified)	inactive	inactive	inactive

The next lines start with the values.

Activity (Nucleic Acid [1])	Activity (Nucleic Acid [2])	Activity (Nucleic Acid [3])	SMILES
Active	inactive	Active	COc1cc2c(cc1OC)C1Cc3c(c(=O)oc4c3ccc3ccccc34)CN1CC2 (stereo unspecified)
inactive	inactive	inactive	COc1cc2c(cc1OC)C1Cc3c(c(=O)oc4ccc(C)cc34)CN1CC2 (stereo unspecified)
inactive	inactive	inactive	COc1cc2c(cc1OC)C1Cc3c(c(=O)oc4cc(C)ccc34)CN1CC2 (stereo unspecified)
Active	inactive	Active	O=c1oc2c(ccc3ccccc32)c2c1CN1CCc3ccccc3C1C2 (stereo unspecified)
